Experimental data from PMC6263940 (Nature chemical biology, 2018).

Assays:
ABHD12 [1] = biological target: T1, ABHD12 (Mus musculus, UniProt Q99LR1); experiment: Ex vivo gel-based competitive ABPP; assay type: in vivo; conditions: mice, 60 mg/kg, 4 h
T1 sequence (Q99LR1 1-398): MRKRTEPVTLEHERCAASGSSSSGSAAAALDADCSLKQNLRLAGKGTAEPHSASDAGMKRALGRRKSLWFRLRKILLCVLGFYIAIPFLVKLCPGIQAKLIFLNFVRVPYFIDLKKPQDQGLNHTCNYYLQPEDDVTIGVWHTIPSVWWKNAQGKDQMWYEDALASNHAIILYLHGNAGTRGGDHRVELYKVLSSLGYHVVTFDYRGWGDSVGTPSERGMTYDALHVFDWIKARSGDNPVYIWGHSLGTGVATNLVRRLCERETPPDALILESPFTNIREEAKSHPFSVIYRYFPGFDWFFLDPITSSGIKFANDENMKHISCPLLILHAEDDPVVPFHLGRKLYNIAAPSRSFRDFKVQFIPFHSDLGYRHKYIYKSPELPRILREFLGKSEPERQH

ABHD12 [2] = biological target: T2, ABHD12 (Homo sapiens, UniProt Q8N2K0); experiment: In situ treatment of THP-1 cells, competitive gel-based ABPP with JJH350 probe; assay type: cell-based; conditions: 1 μM, 4 h in situ
T2 sequence (Q8N2K0 1-398): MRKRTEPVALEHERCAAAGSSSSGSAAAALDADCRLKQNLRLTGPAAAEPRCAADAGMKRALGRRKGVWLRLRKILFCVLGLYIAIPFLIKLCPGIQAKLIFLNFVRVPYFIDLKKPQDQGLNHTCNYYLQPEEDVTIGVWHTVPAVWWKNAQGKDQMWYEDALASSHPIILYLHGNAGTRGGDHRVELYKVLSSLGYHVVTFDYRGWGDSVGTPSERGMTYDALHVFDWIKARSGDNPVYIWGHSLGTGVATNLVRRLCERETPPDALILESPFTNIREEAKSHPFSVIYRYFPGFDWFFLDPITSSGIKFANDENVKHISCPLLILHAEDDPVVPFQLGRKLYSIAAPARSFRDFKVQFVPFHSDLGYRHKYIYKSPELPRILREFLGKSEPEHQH
In short: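 Whole THP-1 cells exposed to test compound or DMSO for 4 h at 37 °C, 5% CO₂, then washed twice with ice-cold DPBS. Proteome (1 mg/mL) labelled with JJH350 (2 μM final, 45 min, 37 °C), clicked by CuAAC and resolved on gel. ABHD12 band intensity is expressed relative to the control-treated sample, set to 100%.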

THP-1 cells = experiment: Targeted LC-MS of; assay type: cell-based, human; conditions: DO264 0.001-1 μM, (S)-DO271 1 μM, 4 h
In short: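 THP-1 cells (6 million in 10 mL) incubated with test compound or DMSO for 4 h at 37 °C, 5% CO₂. Cells washed twice with ice-cold DPBS and stored at −80 °C, then analysed by targeted LC-MS metabolomics for lyso-PS and PS species.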

LCMV clone 13 = conditions: mouse, in vivo, ip, 30 mg/kg
ABHD12 [3] = biological target: T2, ABHD12; experiment: ABPP-SILAC; assay type: cell-based; conditions: 1 μM, 4 h, THP-1 cells
In short: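 Heavy- or light-labelled THP-1 cells (30 million) differentiated with PMA (150 ng/mL final) for 24 h, washed, then kept a further 24 h in fresh SILAC medium. Light cells treated with test compound and heavy cells with DMSO, 4 h at 37 °C. Sonicated whole-cell proteomes (2 mg/mL) labelled separately with FP-biotin 1 μM, 30 min, room temperature, then combined for quantitative MS.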

mice = experiment: Two-week daily dosing, overt signs of toxicity; assay type: in vivo, mouse; conditions: adult mice, 30 mg/kg daily, p.o., two weeks
[4] = test system: serine hydrolases in THP-1 cells; experiment: ABPP-SILAC; assay type: cell-based, human; conditions: 1 μM, 4 h, THP-1 cells
ABHD12 [5] = biological target: T1, ABHD12; experiment: Competitive gel-based ABPP with JJH350 probe in mouse brain membrane proteome; assay type: biochemical; conditions: for activity against ABHD12 (in words): gel-based competitive ABPP, mouse brain membrane proteome
[6] = Measurement of drug concentration in brain and blood of mice; assay type: in vivo, mouse; conditions: 4 h, at 60 mg/kg (i.p.) approximated exposures observed with DO264
In short: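 Tissues harvested 4 h after dosing. Brain homogenised in 4 volumes of water per weight; cardiac-puncture blood quenched 1:4 in acetonitrile. Samples diluted 1000–2000-fold in 50% ACN and spiked into blank C57BL/6J brain homogenate or blood, alongside serially diluted calibration standards. After vortexing and centrifugation (4 °C, 15 min), supernatant diluted 5-fold in water and quantified by LC/MS/MS.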

ABHD12 [7] = biological target: T1, ABHD12; experiment: Lyso-PS hydrolysis assay with membrane lysates of ABHD12-transfected cells; assay type: biochemical
In short: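 Membrane lysate of ABHD12-transfected cells in DPBS incubated with 17:1 lyso-PS (100 μM final) for 20 min at 37 °C. Quenched in 2:1 CHCl₃/MeOH with 15:0 FFA internal standard. Activity is the LC-MS 17:1 FFA/15:0 FFA peak-area ratio minus mock-transfected membrane activity. IC50 fitted as log(inhibitor) vs normalized response.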

ABHD12 [8] = biological target: T1, ABHD12; experiment: Competitive ABPP with FP-Rh probe, lysates of ABHD12-transfected cells; assay type: biochemical; conditions: hit compound tested at 10 μM
In short: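 Mouse ABHD12 expressed in HEK293F cells by PEI transfection (48 h, 37 °C, 5% CO₂). Membranes prepared by hypotonic lysis, sonication, 100,000 × g pelleting and a high-salt wash, then resuspended in DPBS. Lysate (1 mg/mL) pre-exposed to hit compound, then labelled with FP-Rh (1 μM final, 45 min, 37 °C). Gel band intensity is read relative to control (100%).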

ABHD12 [9] = biological target: T1, ABHD12; experiment: Covalent labelling of mouse brain ABHD12 visualized by CuAAC with Rh-N3; assay type: biochemical; conditions: 45 min, 37 °C

SMILES: FC(F)(F)Oc1ccc(Oc2ccnc(N3CCC[C@H](NC(=S)Nc4cccnc4)C3)c2Cl)c(Cl)c1 [(S)-DO271, (S)-N-3-pyridyl-N’-(1-[3-chloro-4-{2-chloro-4-(trifluoromethoxy)phenoxy}pyridine-2-yl]piperidin-3-yl)thiourea]
- brain ABHD12 activity, ex vivo analysis with JJH350 probe (ABHD12 [1]): did not block
- ABHD12 activity in THP-1 cells by competitive gel-based ABPP (in words) (ABHD12 [2]): unaffected
- lyso-PS content of THP-1 cells (THP-1 cells): did not alter
- fraction of treated ABHD12(−/−) mice that died prior to sacrifice at day 10 (LCMV clone 13): 30-40%
- effect on ABHD12 activity (in words) (ABHD12 [3]): did not affect
- overt signs of toxicity, such as weight loss or behavioral distress (mice): neither compound produced overt signs of toxicity
- effect on activity of other serine hydrolases [4]: did not affect
- activity against ABHD12 (in words) (ABHD12 [5]): inactive
- exposure compared with DO264 (in words) [6]: lower exposure

SMILES: Cc1cnc(N2CCN(NC(=S)Nc3cccnc3)CC2)c(Cl)c1 [DO127, N-3-pyridyl-N’-[1-{3-chloro-5-(methyl)pyridin-2-yl}piperazine-4-yl]thiourea]
- activity against ABHD12 (in words) (ABHD12 [5]): no activity

SMILES: FC(F)(F)c1cnc(N2CCC(NC(=S)Nc3cccnc3)CC2)c(Cl)c1 [DO130, N-3-pyridyl-N’-[1-{3-chloro-5-(trifluoromethyl)pyridin-2-yl}piperidin-4-yl]thiourea]
- IC50 (ABHD12 [7]): 1.3 µM
- activity in LC/MS-based lyso-PS hydrolysis secondary assay (ABHD12 [7]; hit compound tested at 10 μM): showed activity
- activity in competitive ABPP secondary assay (FP-Rh probe) (ABHD12 [8]): showed activity

SMILES: O=C(Nc1cccnc1)NC1CCN(c2nccc(Oc3ccc(OC(F)(F)F)cc3Cl)c2Cl)CC1 [DO277, N-3-pyridyl-N’-(1-[3-chloro-4-{2-chloro-4-(trifluoromethoxy)phenoxy}pyridine-2-yl]piperidin-4-yl)urea]
- IC50 (ABHD12 [5]): 0.17 µM

SMILES: CN(C(=S)Nc1cccnc1)C1CCN(c2nccc(Oc3ccc(OC(F)(F)F)cc3Cl)c2Cl)CC1 [DO276, N-3-pyridyl-N’-methyl-N’-(1-[3-chloro-4-{2-chloro-4-(trifluoromethoxy)phenoxy}pyridine-2-yl]piperidin-4-yl)thiourea]
- IC50 (ABHD12 [5]): 1.1 µM

SMILES: C#Cc1ccc(Oc2ccnc(N3CCC(NC(=S)Nc4cccnc4)CC3)c2Cl)c(Cl)c1 [DO274, N-3-pyridyl-N’-(1-[3-chloro-4-{2-chloro-4-(ethynyl)phenoxy}pyridine-2-yl]piperidin-4-yl)thiourea]
- ABHD12 inhibitory activity (in words) (ABHD12 [7]): potent ABHD12 inhibitory activity
- covalent modification of ABHD12 (ABHD12 [9]): did not show evidence of covalent modification
